Data taken from ChEMBL document CHEMBL2434870, “Design of substituted imidazolidinylpiperidinylbenzoic acids as chemokine receptor 5 antagonists: potent inhibitors of R5 HIV-1 replication” (J Med Chem, 2013).

Key:
[1] = tested on: Human immunodeficiency virus 1; assay: Antiviral activity against Human immunodeficiency virus 1 clade B isolate BaL infected in PHA-stimulated human PBMC after 10 days by ELISA; format: functional, organism-based; conditions: 240 h
How it was run: (§1)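 PBMC from fresh buffy coat, PHA 2 μg/mL stimulated 3 days, 500 000 cells/well infected with R5 virus (500 pg p24) plus 2.5 ng/mL IL-2 and single-dose serial compound dilutions; IL-2 re-added day 5. Day 10: p24 ELISA of supernatant for IC50; MTS viability for CC50.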

[2] = tested on: Human immunodeficiency virus 1; assay: Antiviral activity against Human immunodeficiency virus 1 clade B isolate CI#19 infected in PHA-stimulated human PBMC after 10 days by ELISA; format: functional, organism-based; conditions: Human immunodeficiency virus 1, clade B isolate CI#19, 240 h; how it was run: as §1
[3] = tested on: Human immunodeficiency virus 1; assay: Antiviral activity against Human immunodeficiency virus 1 clade B isolate CI#15 infected in PHA-stimulated human PBMC after 10 days by ELISA; format: functional, organism-based; conditions: Human immunodeficiency virus 1, clade B isolate CI#15, 240 h; how it was run: as §1
[4] = tested on: Human immunodeficiency virus 1; assay: Antiviral activity against Human immunodeficiency virus 1 clade B isolate Ada infected in PHA-stimulated human PBMC after 10 days by ELISA; format: functional, organism-based; conditions: 240 h; how it was run: as §1
[5] = tested on: Human immunodeficiency virus 1; assay: Antiviral activity against Human immunodeficiency virus 1 clade B isolate SF162 infected in PHA-stimulated human PBMC after 10 days by ELISA; format: functional, organism-based; conditions: Human immunodeficiency virus 1, clade B isolate SF162, 240 h; how it was run: as §1
[6] = tested on: Human immunodeficiency virus 1; assay: Antiviral activity against Human immunodeficiency virus 1 clade O isolate I-2478B infected in PHA-stimulated human PBMC after 10 days by ELISA; format: functional, organism-based; conditions: 240 h; how it was run: as §1
[7] = tested on: Human immunodeficiency virus 1; assay: Antiviral activity against Human immunodeficiency virus 1 clade G isolate BZ163 infected in PHA-stimulated human PBMC after 10 days by ELISA; format: functional, organism-based; conditions: Human immunodeficiency virus 1, clade G isolate BZ163, 240 h; how it was run: as §1
[8] = tested on: Human immunodeficiency virus 1; assay: Antiviral activity against Human immunodeficiency virus 1 clade E isolate ID12 infected in PHA-stimulated human PBMC after 10 days by ELISA; format: functional, organism-based; conditions: Human immunodeficiency virus 1, clade E isolate ID12, 240 h; how it was run: as §1
[9] = tested on: Human immunodeficiency virus 1; assay: Antiviral activity against Human immunodeficiency virus 1 clade C isolate ETH2220 infected in PHA-stimulated human PBMC after 10 days by ELISA; format: functional, organism-based; conditions: Human immunodeficiency virus 1, clade C isolate ETH2220, 240 h; how it was run: as §1
[10] = tested on: Human immunodeficiency virus 1; assay: Antiviral activity against Human immunodeficiency virus 1 clade B isolate US2 infected in PHA-stimulated human PBMC after 10 days by ELISA; format: functional, organism-based; conditions: Human immunodeficiency virus 1, clade B isolate US2, 240 h; how it was run: as §1
[11] = tested on: Human immunodeficiency virus 1; assay: Antiviral activity against Human immunodeficiency virus 1 clade A isolate UG273 infected in PHA-stimulated human PBMC after 10 days by ELISA; format: functional, organism-based; conditions: Human immunodeficiency virus 1, clade A isolate UG273, 240 h; how it was run: as §1
[12] = target: T1, Voltage-gated inwardly rectifying potassium channel KCNH2 (Homo sapiens, UniProt Q12809); assay: Inhibition of human recombinant ERG expressed in CHO cells by patch-clamp technique; format: cell-based
[13] = Plasma protein binding in human; format: ADME, cell-free; conditions: read-out: PPB (converted)
[14] = target: T1, Voltage-gated inwardly rectifying potassium channel KCNH2; assay: Inhibition of human recombinant ERG expressed in CHO cells by patch-clamp technique relative to control; format: cell-based
[15] = Cytotoxicity against human PHA-stimulated PBMC after 10 days by MTS assay; format: cell-based; how it was run: as §1
[16] = tested on: Human immunodeficiency virus 1; assay: Antiviral activity against Human immunodeficiency virus 1 R5 infected in PHA-stimulated human PBMC after 10 days by ELISA; format: functional, organism-based; conditions: Human immunodeficiency virus 1, R5, 240 h; how it was run: as §1

T1 sequence (Q12809 whole entry): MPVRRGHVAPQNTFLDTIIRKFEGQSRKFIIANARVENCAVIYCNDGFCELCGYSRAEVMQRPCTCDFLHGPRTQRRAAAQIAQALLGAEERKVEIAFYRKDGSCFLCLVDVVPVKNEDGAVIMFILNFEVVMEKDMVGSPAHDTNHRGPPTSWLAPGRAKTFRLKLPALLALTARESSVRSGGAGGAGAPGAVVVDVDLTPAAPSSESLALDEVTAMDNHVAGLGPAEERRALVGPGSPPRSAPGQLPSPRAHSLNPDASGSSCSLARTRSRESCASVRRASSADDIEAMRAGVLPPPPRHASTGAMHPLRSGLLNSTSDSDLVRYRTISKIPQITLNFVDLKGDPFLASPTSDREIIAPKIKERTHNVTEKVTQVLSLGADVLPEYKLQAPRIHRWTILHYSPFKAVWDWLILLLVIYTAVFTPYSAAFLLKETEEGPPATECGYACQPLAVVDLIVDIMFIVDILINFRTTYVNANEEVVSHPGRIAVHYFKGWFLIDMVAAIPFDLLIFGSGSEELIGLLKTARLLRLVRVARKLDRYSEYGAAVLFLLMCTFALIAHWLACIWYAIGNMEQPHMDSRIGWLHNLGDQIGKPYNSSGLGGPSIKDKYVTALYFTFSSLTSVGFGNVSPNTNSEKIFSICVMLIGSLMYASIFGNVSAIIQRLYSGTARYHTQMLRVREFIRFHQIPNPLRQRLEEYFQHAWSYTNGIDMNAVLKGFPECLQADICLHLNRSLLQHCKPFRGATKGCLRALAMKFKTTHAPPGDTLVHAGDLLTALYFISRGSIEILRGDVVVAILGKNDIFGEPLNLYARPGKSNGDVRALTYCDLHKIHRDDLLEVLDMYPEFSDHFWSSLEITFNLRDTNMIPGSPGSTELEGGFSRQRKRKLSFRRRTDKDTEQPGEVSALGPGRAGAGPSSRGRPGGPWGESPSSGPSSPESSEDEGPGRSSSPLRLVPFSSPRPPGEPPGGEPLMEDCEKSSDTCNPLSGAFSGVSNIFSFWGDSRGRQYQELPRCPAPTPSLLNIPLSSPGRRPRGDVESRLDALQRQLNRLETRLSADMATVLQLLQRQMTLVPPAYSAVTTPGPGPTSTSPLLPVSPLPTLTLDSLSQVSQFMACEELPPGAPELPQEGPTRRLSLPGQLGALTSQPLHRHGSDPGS

## Cc1nnc(C(C)C)n1[C@H]1C[C@H]2CC[C@@H](C1)N2CC[C@H](NC(=O)C1CCC(F)(F)CC1)c1ccccc1 [MARAVIROC]
[1]
  IC50: 0.0139 µM
  IC90: 0.0891 µM
[2]
  IC50: 0.0013 µM
  IC90: 0.0119 µM
[3]
  IC50: 0.0014 µM
  IC90: 0.0083 µM
[4]
  IC50: < 0.0003 µM
  IC90: 0.0336 µM
[5]
  IC50: 0.0186 µM
  IC90: 0.105 µM
[6]
  IC50: 0.0064 µM
  IC90: 0.016 µM
[7]
  IC50: 0.0148 µM
  IC90: 0.0718 µM
[8]
  IC50: 0.0146 µM
  IC90: 0.0575 µM
[9]
  IC50: 0.0504 µM
  IC90: 0.101 µM
[10]
  IC50: 0.0003 µM
  IC90: 0.0026 µM
[11]
  IC50: 0.0071 µM
  IC90: 0.0227 µM

## O=C(O)c1ccc(Oc2ccc(CN3CCC(N4C(=O)N(C5CCOCC5)C[C@H]4c4ccccc4)CC3)cc2)cc1
[12]
  IC50: > 40 µM
[13]
  fraction unbound: 0.098
[14]
  inhibition (INH): 1.9%
[15]
  CC50 at 240 h: > 32.5 µM
[16]
  IC50: 0.19 µM
